In ChEMBL document CHEMBL4219109, “Design, synthesis and biological evaluation of novel hydroxamic acid based histone deacetylase 6 selective inhibitors bearing phenylpyrazol scaffold as surface recognition motif” (Bioorg Med Chem, 2018):
pIC50: −log10 of the molar value.

Assays:
A549 = assay: Antiproliferative activity against human A549 cells after 96 hrs by MTT assay; assay type: functional; conditions: Homo sapiens, A549, 96 h
Procedure, shortened: (§1)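 Cells from Shanghai Cell Bank; A549 grown in high-glucose DMEM and HepG2 in MEM, both with 10% FBS plus penicillin/streptomycin, at 37°C in 5% CO₂. Seeded at 1.5-3.5×10⁴ cells/well for 24 h, then given graded compound concentrations for 96 h. MTT solution (2 mg/mL) added for 4 h, formazan dissolved in DMSO, A570 read. Growth expressed as treated/untreated cell number ratio.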

Histone deacetylase 8 = target: T1, Histone deacetylase 8 (Homo sapiens, UniProt Q9BY41); assay: (§2) Inhibition of full length recombinant human C-terminal His-tagged HDAC8 expressed in baculovirus infected sf9 cells using Boc-Lys-(TFA)-AMC as substrate preincubated for 15 mins followed by substrate addition measured after 60 mins by fluorescence assay
T1 sequence (Q9BY41 whole entry): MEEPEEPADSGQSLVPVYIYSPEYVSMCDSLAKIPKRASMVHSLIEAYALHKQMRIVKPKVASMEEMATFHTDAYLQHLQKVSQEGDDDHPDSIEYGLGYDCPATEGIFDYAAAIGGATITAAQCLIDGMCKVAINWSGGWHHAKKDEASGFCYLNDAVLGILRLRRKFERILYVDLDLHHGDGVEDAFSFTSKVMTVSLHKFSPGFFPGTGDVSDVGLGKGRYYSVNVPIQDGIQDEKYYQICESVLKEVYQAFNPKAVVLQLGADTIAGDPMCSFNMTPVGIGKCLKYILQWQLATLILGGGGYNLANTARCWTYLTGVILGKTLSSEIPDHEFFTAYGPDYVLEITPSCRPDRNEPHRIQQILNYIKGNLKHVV

[1] = target: Histone deacetylase 3/Nuclear receptor corepressor 2 (HDAC3/NCoR2) (Homo sapiens, UniProt O15379); assay: as §2, with “HDAC3/N-terminal GST-tagged NCOR2 (395 to 489 residues)” for “HDAC8”, “Boc-Lys-(Ac)-AMC” for “Boc-Lys-(TFA)-AMC”
Sequence of Histone deacetylase 3/Nuclear receptor corepressor 2 (HDAC3/NCoR2) (O15379 whole entry, the tested form may be a part): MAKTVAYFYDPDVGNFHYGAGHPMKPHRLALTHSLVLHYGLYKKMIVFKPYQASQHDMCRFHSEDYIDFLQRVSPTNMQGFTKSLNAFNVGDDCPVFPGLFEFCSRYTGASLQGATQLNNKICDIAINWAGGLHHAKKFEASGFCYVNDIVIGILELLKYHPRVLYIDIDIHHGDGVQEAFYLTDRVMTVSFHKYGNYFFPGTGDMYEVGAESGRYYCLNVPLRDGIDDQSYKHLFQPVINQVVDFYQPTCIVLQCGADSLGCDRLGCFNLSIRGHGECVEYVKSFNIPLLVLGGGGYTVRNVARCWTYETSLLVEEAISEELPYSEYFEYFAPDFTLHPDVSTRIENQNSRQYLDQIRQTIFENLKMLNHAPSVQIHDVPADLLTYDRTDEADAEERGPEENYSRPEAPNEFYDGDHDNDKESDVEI
Sequence of Histone deacetylase 3/Nuclear receptor corepressor 2 (HDAC3/NCoR2) (Q9Y618 whole entry, further chain, the tested form may be a part): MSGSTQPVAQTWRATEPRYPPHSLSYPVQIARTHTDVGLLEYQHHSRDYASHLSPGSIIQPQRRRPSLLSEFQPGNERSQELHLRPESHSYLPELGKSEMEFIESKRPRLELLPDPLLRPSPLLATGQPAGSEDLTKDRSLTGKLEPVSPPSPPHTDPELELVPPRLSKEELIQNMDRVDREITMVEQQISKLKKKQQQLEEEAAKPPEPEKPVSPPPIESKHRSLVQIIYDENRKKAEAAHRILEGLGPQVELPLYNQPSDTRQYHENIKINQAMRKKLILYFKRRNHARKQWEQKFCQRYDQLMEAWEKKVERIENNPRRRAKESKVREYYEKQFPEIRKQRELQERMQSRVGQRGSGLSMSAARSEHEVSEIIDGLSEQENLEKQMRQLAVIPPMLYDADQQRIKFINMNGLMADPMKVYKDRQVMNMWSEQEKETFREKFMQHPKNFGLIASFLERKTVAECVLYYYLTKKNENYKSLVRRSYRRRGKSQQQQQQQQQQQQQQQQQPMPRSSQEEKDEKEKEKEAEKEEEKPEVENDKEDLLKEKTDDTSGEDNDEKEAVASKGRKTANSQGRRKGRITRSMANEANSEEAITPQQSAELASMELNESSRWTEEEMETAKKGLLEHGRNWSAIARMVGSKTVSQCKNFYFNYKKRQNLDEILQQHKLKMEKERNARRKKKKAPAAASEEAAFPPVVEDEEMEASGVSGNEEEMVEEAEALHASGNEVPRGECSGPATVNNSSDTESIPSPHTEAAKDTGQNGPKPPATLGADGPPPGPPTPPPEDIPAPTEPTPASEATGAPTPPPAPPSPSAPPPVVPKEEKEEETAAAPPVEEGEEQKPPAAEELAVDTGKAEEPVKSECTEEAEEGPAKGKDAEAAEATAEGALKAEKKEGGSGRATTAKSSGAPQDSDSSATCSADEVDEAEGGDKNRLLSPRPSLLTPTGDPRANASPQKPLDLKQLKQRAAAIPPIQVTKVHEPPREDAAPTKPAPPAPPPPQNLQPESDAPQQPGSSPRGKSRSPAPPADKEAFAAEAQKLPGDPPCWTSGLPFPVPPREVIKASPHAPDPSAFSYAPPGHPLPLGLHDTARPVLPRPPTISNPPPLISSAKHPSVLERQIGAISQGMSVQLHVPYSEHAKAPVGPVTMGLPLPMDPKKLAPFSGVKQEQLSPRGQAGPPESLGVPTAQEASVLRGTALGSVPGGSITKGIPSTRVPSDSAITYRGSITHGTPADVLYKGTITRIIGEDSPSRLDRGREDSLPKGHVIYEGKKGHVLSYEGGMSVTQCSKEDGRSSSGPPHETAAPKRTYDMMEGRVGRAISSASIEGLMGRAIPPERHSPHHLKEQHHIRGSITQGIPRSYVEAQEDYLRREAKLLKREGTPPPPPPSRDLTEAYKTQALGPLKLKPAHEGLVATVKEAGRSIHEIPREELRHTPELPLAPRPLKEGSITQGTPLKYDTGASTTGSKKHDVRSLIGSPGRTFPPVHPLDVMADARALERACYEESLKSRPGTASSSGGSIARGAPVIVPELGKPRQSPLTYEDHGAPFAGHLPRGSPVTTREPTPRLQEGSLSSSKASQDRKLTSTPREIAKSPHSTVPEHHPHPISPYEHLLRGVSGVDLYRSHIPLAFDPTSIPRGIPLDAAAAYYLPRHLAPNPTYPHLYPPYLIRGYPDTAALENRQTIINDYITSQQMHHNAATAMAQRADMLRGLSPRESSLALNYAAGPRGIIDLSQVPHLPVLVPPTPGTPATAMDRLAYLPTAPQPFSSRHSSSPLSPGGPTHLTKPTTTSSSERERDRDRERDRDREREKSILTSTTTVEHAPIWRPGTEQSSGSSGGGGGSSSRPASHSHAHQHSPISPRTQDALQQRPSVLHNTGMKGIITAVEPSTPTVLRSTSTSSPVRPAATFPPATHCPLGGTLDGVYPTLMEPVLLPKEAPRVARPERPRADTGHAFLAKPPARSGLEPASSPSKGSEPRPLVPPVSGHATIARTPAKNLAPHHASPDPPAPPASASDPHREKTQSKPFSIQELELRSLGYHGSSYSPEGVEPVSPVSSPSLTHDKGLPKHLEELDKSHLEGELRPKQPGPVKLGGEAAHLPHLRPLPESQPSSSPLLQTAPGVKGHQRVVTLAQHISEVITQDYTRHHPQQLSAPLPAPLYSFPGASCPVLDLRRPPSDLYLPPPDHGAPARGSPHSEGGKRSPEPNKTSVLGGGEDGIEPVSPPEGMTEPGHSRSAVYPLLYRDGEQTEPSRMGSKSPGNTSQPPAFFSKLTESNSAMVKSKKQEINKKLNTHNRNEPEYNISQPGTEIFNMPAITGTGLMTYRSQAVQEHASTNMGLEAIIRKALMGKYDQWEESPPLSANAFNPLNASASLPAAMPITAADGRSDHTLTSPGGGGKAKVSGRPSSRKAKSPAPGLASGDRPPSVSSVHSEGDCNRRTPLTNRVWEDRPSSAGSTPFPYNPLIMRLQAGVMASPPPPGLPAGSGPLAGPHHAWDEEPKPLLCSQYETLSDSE

Histone deacetylase 2 = Histone deacetylase 2 (Homo sapiens, UniProt Q92769); assay: Inhibition of full length recombinant human C-terminal His-tagged HDAC2 expressed in baculovirus infected sf9 cells using Boc-Lys-(Ac)-AMC as substrate preincubated for 15 mins followed by substrate addition measured after 60 mins by fluorescence assay
Sequence of Histone deacetylase 2 (Q92769 whole entry): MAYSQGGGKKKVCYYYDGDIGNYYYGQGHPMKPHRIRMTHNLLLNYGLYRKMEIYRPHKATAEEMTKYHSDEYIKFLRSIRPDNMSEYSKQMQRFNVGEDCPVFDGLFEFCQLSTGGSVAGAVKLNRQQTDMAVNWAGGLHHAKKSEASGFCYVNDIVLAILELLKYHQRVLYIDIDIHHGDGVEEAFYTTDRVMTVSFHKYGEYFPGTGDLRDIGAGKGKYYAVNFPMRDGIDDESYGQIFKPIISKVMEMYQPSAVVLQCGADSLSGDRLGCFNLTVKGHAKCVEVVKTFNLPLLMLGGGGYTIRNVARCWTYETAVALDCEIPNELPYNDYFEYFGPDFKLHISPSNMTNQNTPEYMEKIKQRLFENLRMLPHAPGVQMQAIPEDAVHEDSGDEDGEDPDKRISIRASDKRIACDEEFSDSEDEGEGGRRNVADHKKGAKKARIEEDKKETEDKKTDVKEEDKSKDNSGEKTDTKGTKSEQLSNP

[2] = target: T2, Protein deacetylase HDAC6 (Homo sapiens, UniProt Q9UBN7); assay: Inhibition of full length recombinant human N-terminal GST-tagged HDAC6 expressed in baculovirus infected sf9 cells using Boc-Lys-(Ac)-AMC as substrate preincubated for 15 mins followed by substrate addition measured after 60 mins by fluorescence assay
T2 sequence (Q9UBN7 whole entry): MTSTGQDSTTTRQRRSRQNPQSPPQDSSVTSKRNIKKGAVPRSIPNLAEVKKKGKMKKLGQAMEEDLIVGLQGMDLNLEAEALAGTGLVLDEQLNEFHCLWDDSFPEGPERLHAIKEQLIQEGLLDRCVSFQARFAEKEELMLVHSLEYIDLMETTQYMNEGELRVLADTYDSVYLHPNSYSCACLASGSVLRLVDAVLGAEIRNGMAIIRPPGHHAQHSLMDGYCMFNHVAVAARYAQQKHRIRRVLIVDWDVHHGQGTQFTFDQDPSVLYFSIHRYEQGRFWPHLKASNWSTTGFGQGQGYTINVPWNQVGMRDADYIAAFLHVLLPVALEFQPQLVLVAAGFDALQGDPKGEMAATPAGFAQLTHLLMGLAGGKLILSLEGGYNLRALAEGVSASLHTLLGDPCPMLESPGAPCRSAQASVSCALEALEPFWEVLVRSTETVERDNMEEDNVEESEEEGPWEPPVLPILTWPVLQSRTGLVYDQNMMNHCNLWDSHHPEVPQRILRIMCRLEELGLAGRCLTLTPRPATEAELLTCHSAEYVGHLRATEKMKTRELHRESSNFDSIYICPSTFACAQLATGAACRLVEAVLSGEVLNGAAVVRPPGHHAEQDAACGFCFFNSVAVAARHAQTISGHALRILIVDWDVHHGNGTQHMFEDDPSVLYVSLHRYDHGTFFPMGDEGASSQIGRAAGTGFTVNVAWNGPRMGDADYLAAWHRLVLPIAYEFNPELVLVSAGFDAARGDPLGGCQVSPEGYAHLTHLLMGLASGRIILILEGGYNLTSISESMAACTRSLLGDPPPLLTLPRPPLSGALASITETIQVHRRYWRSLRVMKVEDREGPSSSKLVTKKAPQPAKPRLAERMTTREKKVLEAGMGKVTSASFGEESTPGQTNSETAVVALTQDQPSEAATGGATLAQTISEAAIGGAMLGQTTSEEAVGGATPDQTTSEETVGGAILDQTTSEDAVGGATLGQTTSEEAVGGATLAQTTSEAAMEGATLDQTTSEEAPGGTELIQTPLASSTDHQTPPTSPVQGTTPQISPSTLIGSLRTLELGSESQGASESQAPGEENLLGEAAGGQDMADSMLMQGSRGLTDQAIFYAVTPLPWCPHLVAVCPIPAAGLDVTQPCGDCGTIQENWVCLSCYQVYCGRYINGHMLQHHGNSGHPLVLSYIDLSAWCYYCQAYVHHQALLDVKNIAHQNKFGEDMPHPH

HepG2 [3] = assay: Antiproliferative activity against human HepG2 cells after 96 hrs by MTT assay; assay type: functional; conditions: Homo sapiens, HepG2, 96 h; procedure, shortened: as §1
Histone deacetylase 1 = Histone deacetylase 1 (Homo sapiens, UniProt Q13547); assay: Inhibition of full length recombinant human C-terminal FLAG/His-tagged HDAC1 expressed in baculovirus infected sf9 cells using Boc-Lys-(Ac)-AMC as substrate preincubated for 15 mins followed by substrate addition measured after 60 mins by fluorescence assay
Sequence of Histone deacetylase 1 (Q13547 whole entry): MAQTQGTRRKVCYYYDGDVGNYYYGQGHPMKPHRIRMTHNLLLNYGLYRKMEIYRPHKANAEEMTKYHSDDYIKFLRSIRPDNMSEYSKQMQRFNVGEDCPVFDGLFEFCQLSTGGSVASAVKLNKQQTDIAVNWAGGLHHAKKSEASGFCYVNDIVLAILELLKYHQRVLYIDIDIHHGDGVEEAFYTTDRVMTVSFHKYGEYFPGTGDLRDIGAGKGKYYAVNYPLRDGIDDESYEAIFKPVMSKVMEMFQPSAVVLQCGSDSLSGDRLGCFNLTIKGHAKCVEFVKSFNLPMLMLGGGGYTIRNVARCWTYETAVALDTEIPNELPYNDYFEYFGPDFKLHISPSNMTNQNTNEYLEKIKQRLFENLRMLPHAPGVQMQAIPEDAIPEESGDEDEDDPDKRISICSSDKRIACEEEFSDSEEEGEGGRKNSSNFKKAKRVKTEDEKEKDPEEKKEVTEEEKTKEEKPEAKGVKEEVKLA

Histone deacetylase = assay: Inhibition of HDAC in human HeLa nuclear extract using Boc-Lys-(Ac)-AMC as substrate preincubated for 15 mins followed by substrate addition measured after 60 mins by fluorescence assay; assay type: protein assay
HepG2 [4] = assay: Potency index, ratio of vorinostat GI50 to compound GI50 for human HepG2 cells; assay type: functional

SMILES	GI50 (A549)	pIC50 (Histone deacetylase 8)	pIC50 [1]	pIC50 (Histone deacetylase 2)	pIC50 [2]	GI50 (HepG2 [3])	pIC50 (Histone deacetylase 1)	IC50 (Histone deacetylase)	RatioGI50 (HepG2 [4])
Cc1cc(-c2ccc(F)cc2)n(Cc2ccc(C(=O)NO)cc2)n1	33 µM	< 5.30	5.92	5.70	7.70	3.63 µM	5.69	1.439 µM	6
O=C(CCCCCCNC(=O)c1cc(-c2ccc(F)cc2)[nH]n1)NO	1.98 µM	5.53	7.46	7.40	7.66	23.2 µM	7.10	0.043 µM	–
CCCc1cc(-c2ccc(F)cc2)n(Cc2ccc(C(=O)NO)cc2)n1	16 µM	< 5.30	5.71	5.54	6.78	6.66 µM	< 5.30	3.827 µM	–
O=C(NO)c1ccc(CNC(=O)c2cc(-c3ccc(F)cc3)[nH]n2)cc1	20.2 µM	< 5.30	8.05	7.77	9.00	38.1 µM	7.42	0.022 µM	–
O=C(CCCNC(=O)c1cc(-c2ccc(F)cc2)[nH]n1)NO	> 100 µM	< 5.30	5.85	5.74	5.98	88 µM	5.43	2.603 µM	–
O=C(CCCCCNC(=O)c1cc(-c2ccc(F)cc2)[nH]n1)NO	7.09 µM	5.43	7.44	7.38	7.54	47.6 µM	7.18	0.058 µM	–
O=C(CCNC(=O)c1cc(-c2ccc(F)cc2)[nH]n1)NO	46.9 µM	< 5.30	< 5.30	< 5.30	< 5.30	76 µM	< 5.30	> 5 µM	–
O=C(CCCCNC(=O)c1cc(-c2ccc(F)cc2)[nH]n1)NO	> 100 µM	< 5.30	6.17	6.05	6.56	> 100 µM	5.98	0.644 µM	–
CCCc1cc(-c2ccc(F)cc2)nn1Cc1ccc(C(=O)NO)cc1	15.2 µM	< 5.30	6.54	6.44	6.97	16.8 µM	6.27	0.476 µM	–
